# The source made the active and inactive calls. The calls are words filed in the database; no cut-off is given here.
# Key:
# [1] = Binding affinity to HIV1 23-2AP TAR by 2-AP based fluorescence assay; set-up: species or system Human immunodeficiency virus 1; conditions: read-out: Kd(app)
# Method in brief: (§1)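 2-AP-labelled TAR hairpin (U23 or U25 replaced) annealed at 95 °C 3 min, cooled ≥30 min, used at 1 μM in PBS pH 7.4 with compound added from DMSO, 30 min at room temperature with rocking. Fluorescence read at ex 310/em 365 nm, compound fluorescence subtracted, normalized to free RNA. Apparent Kd from nonlinear fit; highest concentration 400 μM; triplicates, ± SD.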
# [2] = Binding affinity to HIV1 TAR by FRET based Tat/TAR displacement assay; set-up: species or system Human immunodeficiency virus 1
# Method in brief: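 Unlabeled TAR (100 nM) with 16-mer Tat peptide (N-terminal FAM, C-terminal TAMRA; 12 nM) in 50 mM Tris pH 7.4, 20 mM KCl, 0.01% Triton X-100, 5% DMSO; compound added and incubated 30 min at room temperature with rocking. Read at ex 485/em 590 nm. Controls: complex alone for 0% inhibition, peptide alone for 100%.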
# [3] = Binding affinity to HIV1 25-2AP TAR by 2-AP based fluorescence assay; set-up: species or system Human immunodeficiency virus 1; conditions: read-out: Kd(app); method in brief: as §1
# [4] = test system: Human immunodeficiency virus 1; assay: Effect on global topology of HIV-1 RNA 5'-UTR by SHAPE analysis
# Method in brief: (§2)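 RNA (5 pmol) heated to 90 °C 3 min, slowly cooled to 4 °C, in 50 mM Tris-HCl pH 8.0, 100 mM NaCl, 5 mM MgCl2, then 37 °C for 15 min. Ligand added to final 5 or 0.5 μM, 10 min at room temperature. 1M7 at final 3.5 mM (DMSO alone for control), 37 °C 5 min. Primer extension with SuperScript III, capillary electrophoresis; control peak areas subtracted.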
# [5] = test system: Human immunodeficiency virus 1; assay: Binding affinity to HIV-1 TAR RNA 5'-UTR assessed as induction of chemical reactivity by SHAPE analysis; method in brief: as §2
# [6] = test system: Human immunodeficiency virus 1; assay: Binding affinity to HIV-1 TAR RNA 5'-UTR assessed as 1M7 reactivity reduction throughout TAR with residues U13-14, C19, and G32 by SHAPE analysis; method in brief: as §2
# [7] = test system: Human immunodeficiency virus 1; assay: Binding affinity to HIV1 TAR by NMR analysis
# Method in brief: (§3)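 NMR buffer: 20 mM d19-Bis-Tris pH 6.5, 10 mM NaCl, DSA reference, in D2O or 95% H2O/5% D2O. Ligand stocks 10 mM in d6-DMSO; free-ligand samples […], final DMSO 15%. RNA heated 90 °C 4 min, snap-cooled at −20 °C. 1D 1H with excitation sculpting; ligand line broadening with 10 μM TAR; TOCSY shift perturbations.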
# [8] = test system: Human immunodeficiency virus 1; assay: Binding affinity to HIV1 TAR by TOCSY NMR analysis; method in brief: as §3
# [9] = test system: Human immunodeficiency virus 1; assay: Binding affinity to HIV-1 TAR RNA 5'-UTR assessed as decrease in 1M7 reactivity for residue U25 within TAR bulge and U31, G33 and A35 within apical loop by SHAPE analysis; method in brief: as §2
# [10] = test system: Human immunodeficiency virus 1; assay: Binding affinity to HIV1 TAR assessed as induction of chemical shift perturbations of TAR residues by NMR analysis; method in brief: as §3
Compound,Kd [1],IC50 [2],Kd [3],Activity [4],Activity [5],Activity [6],Activity [7],Activity [8],Activity [9],Activity [10]
Cc1ccc2c(N)c(C(=O)Nc3ccccn3)sc2n1,64.3 µM,> 400 µM,50.3 µM,,,,,,,
Cc1ccc2c(N)c(-c3nnc(-c4cccc(C(F)(F)F)c4)o3)sc2n1,75 µM,40.1 µM,49.1 µM,inactive,Active,Active,,,,
Cc1ccc2c(N)c(S(=O)(=O)Nc3cccc(F)c3)sc2n1,> 400 µM,> 400 µM,> 400 µM,,,,inactive,,,
Cc1ccc2cc(C(=O)Nc3cccc(C(F)(F)F)c3)sc2n1,> 400 µM,> 400 µM,> 400 µM,,,,,,,
CC(C)c1ccc2c(N)c(C(=O)Nc3cccc(C(F)(F)F)c3)sc2n1,107 µM,> 400 µM,43.3 µM,,,,,,,
Cc1ccc2c(N)c(C(=O)NCc3cccc(C(F)(F)F)c3)sc2n1,69.4 µM,> 400 µM,66.4 µM,,,,,,,
Cc1ccc2c(N)c(S(=O)(=O)Nc3cccc(C(F)(F)F)c3)sc2n1,> 400 µM,> 400 µM,> 400 µM,,,,,,,
Cc1ccc2c(N)c(C(=O)Nc3ccc(C(F)(F)F)cc3)sc2n1,84.1 µM,87 µM,75.3 µM,,,,,,,
Cc1ccc2c(N)c(-c3nc(-c4cccc(C(F)(F)F)c4)no3)sc2n1,46 µM,45.1 µM,47.7 µM,,,,,,,
Cc1ccc2c(N)c(C(=O)Nc3ccccc3C(F)(F)F)sc2n1,> 400 µM,90.4 µM,90.1 µM,,,,,,,
Cc1ccc2c(N)c(-c3nnc(-c4ccccc4)o3)sc2n1,56.9 µM,> 300 µM,44.6 µM,,,,,,,
Cc1ccc2c(N)c(C(=O)Nc3cccnc3)sc2n1,89.5 µM,> 400 µM,68 µM,,,,,,,
Cc1ccc2c(N)c(C(=O)Nc3ccncc3)sc2n1,51.1 µM,> 400 µM,40 µM,inactive,Active,,Active,Active,Active,Dose-dependent effect
Nc1c(-c2nnc(-c3cccc(C(F)(F)F)c3)o2)sc2ncccc12,44.1 µM,37.6 µM,50.2 µM,,,,,,,
Cc1ccc2c(N)c(C(=O)Nc3cccc(C(F)(F)F)c3)sc2n1,54.1 µM,> 400 µM,47.7 µM,,,,,,,
Cc1cnc2sc(C(=O)Nc3cccc(C(F)(F)F)c3)c(N)c2c1,55.4 µM,> 400 µM,48.5 µM,,,,,,,
Cc1ccc2c(n1)sc1c(=O)n(-c3cccc(C(F)(F)F)c3)c(=O)[nH]c12,> 400 µM,> 400 µM,> 400 µM,,,,,,,
Cc1ccnc2sc(C(=O)Nc3cccc(C(F)(F)F)c3)c(N)c12,94.1 µM,> 400 µM,66.5 µM,,,,,,,
Cc1ccc2c(N)c(-c3nnc(-c4cccc(Cl)c4)o3)sc2n1,45.6 µM,> 400 µM,42.5 µM,,,,,,,
